Laboratory results: the RNAGym collection of RNA variant scans (doi:10.1126/science.aae0568)
This sample holds only a part of the variants without activity.

B1: tRNA (parent)
chain: GUUCCGUUGGCGUAAUGGUAACGCGUCUCCCUCCUAAGGAGAAGACUGCGGGUUCGAGUCCCGUACGGAACG

Variants of: B1
Experiment: yeast fitness relative to wild type (ratio to wild type); higher = fitter; tRNA-Arg(CCU), competitive growth, 37 C, YPD
Procedure, shortened: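 Gene amplicons from the start population and from each of six end populations were read by 100-nucleotide paired-end sequencing. Those end populations came from pooled Saccharomyces cerevisiae strains carrying tRNA-Arg(CCU) gene variants at the native locus, competed in YPD at 37°C for 24 hours. Fitness relative to wild type was worked out from changes in genotype frequencies. Genotypes needed ≥ 100 starting reads, and estimates < 0.5 were set to 0.5.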

First: U7A A45U
Second: U7A C27G C33A A36G G58A C66U
The yeast fitness of the first is higher: 0.672 for the first, at most 0.5 for the second.

U7A A14C C27U A45U G67A and U7A A21C C33A A45U C62A cannot be ordered by yeast fitness: at most 0.5 for the first, at most 0.5 for the second.

U7A A20C G67C and G6C G25A C27G A57U cannot be ordered by yeast fitness: at most 0.5 for the first, at most 0.5 for the second.

U7A C22G A57U and U7A C22G A57G cannot be ordered by yeast fitness: at most 0.5 for the first, at most 0.5 for the second.

Compared with G6C U8C G56A, G6C G52C C61A is lower in yeast fitness: 0.672 for the first, at most 0.5 for the second.

Compared with U7A A20G C49G G67A, U7A A21U C27G C33G A45U is higher in yeast fitness: at most 0.5 for the first, 0.506 for the second.

U7A A21C U32C and U7A A15C C55G cannot be ordered by yeast fitness: at most 0.5 for the first, at most 0.5 for the second.

First: U7A C27U C30G G38C C49U A65G
Second: G6C U54C C66A
The yeast fitness of the first is higher: 0.664 for the first, 0.6 for the second.

Compared with U7A A36U A37U, U7A A20G C31A is lower in yeast fitness: 0.768 for the first, at most 0.5 for the second.

First: U7A A70U
Second: U7A A70G
The yeast fitness of the first is lower: 0.689 for the first, 0.829 for the second.

Compared with U7A A42G C46G A65C, U7A C29U is higher in yeast fitness: 0.66 for the first, 0.67 for the second.

Compared with U7A A43G G51C, U7A A21C U54C is lower in yeast fitness: 0.537 for the first, at most 0.5 for the second.

G6C U8G U19G C33A A42C G58A and G6C U13G G18A G48C G68U cannot be ordered by yeast fitness: at most 0.5 for the first, at most 0.5 for the second.

Going from G6C G23C C24A to U7A C31G U64A C66U G68C, the yeast fitness falls from 0.585 to at most 0.5.

First: G6C G68A
Second: G6C U47A G51C A65G
The yeast fitness of the first is higher: 0.662 for the first, 0.644 for the second.

First: U7A A37U C62A
Second: G6U U7C A70C
The yeast fitness of the first is higher: 0.571 for the first, at most 0.5 for the second.

First: U7A C29A G58A C61G G63A A70U
Second: U7A C27U C66A
The yeast fitness of the first is higher: 0.526 for the first, at most 0.5 for the second.

U7A A15C A57G and U7A A42C U47A G63C A69C cannot be ordered by yeast fitness: at most 0.5 for the first, at most 0.5 for the second.

U7A C29G G38A G44A C46U C62G and G6C U7C G23C C24A C49U C60A cannot be ordered by yeast fitness: at most 0.5 for the first, at most 0.5 for the second.

Going from U7A C11A C33U C55G G56A to G6C G51C A65C, the yeast fitness falls from 0.838 to 0.579.

Compared with G6C U59C, U7A A21G is higher in yeast fitness: 0.656 for the first, 0.738 for the second.

First: U7A A21C
Second: U7A A36G A43G C62A
The yeast fitness of the first is higher: 0.54 for the first, at most 0.5 for the second.

Compared with U7A C27A U28C C49A, G6C G25C A40U A65C is lower in yeast fitness: 0.622 for the first, at most 0.5 for the second.

First: G6C U35A
Second: U7A A20C U28C G58C
The yeast fitness of the first is higher: 0.876 for the first, 0.647 for the second.

U7A C11A C30A and U7A C29G G67U cannot be ordered by yeast fitness: at most 0.5 for the first, at most 0.5 for the second.

Going from U7A A14G A15C A36G A40U C46A G52C A70U to U7A C22A C24U A36U, the yeast fitness falls from 0.649 to at most 0.5.

U7A A37G A40G A69U and G6C U19A G38C C55A cannot be ordered by yeast fitness: at most 0.5 for the first, at most 0.5 for the second.

U7A A65C A69C and U7A C30A C31G A43U U54G C62G cannot be ordered by yeast fitness: at most 0.5 for the first, at most 0.5 for the second.

Going from U7A A65U A70G to U7A C27A C29G C30G G51A, the yeast fitness falls from 0.677 to 0.535.

Going from G6C G18A to U7A A40U A43C, the yeast fitness falls from 0.729 to 0.656.

Going from U7A A20G C46G to U7A A21G C30G, the yeast fitness falls from 0.507 to at most 0.5.

Going from G6C U32A A37U to U7A C22A C30U C61U G67A G68U, the yeast fitness falls from 0.583 to at most 0.5.

Going from G6C U8C C11U G39C C55A to G6C G23C C24U G68A, the yeast fitness rises from at most 0.5 to 0.689.

First: U7A C31G
Second: G6C G17C C31G A36G U59C
The yeast fitness of the first is higher: 0.78 for the first, 0.599 for the second.

Going from G6C U26C A37U A43U to G6C G51C, the yeast fitness rises from at most 0.5 to 0.596.

G6C U13G G18A U54C C55A and U7A C31G G63A cannot be ordered by yeast fitness: at most 0.5 for the first, at most 0.5 for the second.

First: U7A C33A C46U G63U
Second: U7A A43C
The yeast fitness of the first is lower: 0.574 for the first, 0.824 for the second.

G6C U7G C24G C34U U53C C55G C62A and U7A A21C C29U A37G A57G cannot be ordered by yeast fitness: at most 0.5 for the first, at most 0.5 for the second.

First: G6C U8C C49U
Second: G6C U8C A14G
The yeast fitness of the first is higher: 0.531 for the first, 0.522 for the second.

G6C U7C C31A and U7A C22G C24G U28C G56A A65U cannot be ordered by yeast fitness: at most 0.5 for the first, at most 0.5 for the second.

Compared with G6C U26A, G6C U26G is higher in yeast fitness: 0.641 for the first, 0.721 for the second.

Going from G6C U26C to U7A C31G G51A U64A C66U G68C, the yeast fitness falls from 0.959 to at most 0.5.

Going from G6C G25C C29G G52A A69U to G6C G51A A65G C66U, the yeast fitness falls from 0.527 to at most 0.5.

First: G6C U47C
Second: G6C U47G
The yeast fitness of the first is higher: 1.01 for the first, 0.588 for the second.

Compared with G6C U8C U54C G58A, G6C G18C C22U is higher in yeast fitness: at most 0.5 for the first, 0.548 for the second.

G6C G18C C22U C34G A36U G56C G63A and G6C U7G U19A C27G G67U cannot be ordered by yeast fitness: at most 0.5 for the first, at most 0.5 for the second.

G6C U16A G23C U64A and U7A C29G C46G G58A cannot be ordered by yeast fitness: at most 0.5 for the first, at most 0.5 for the second.

G6C U8C G58C G67A and U7A C29U C33U U54A cannot be ordered by yeast fitness: at most 0.5 for the first, at most 0.5 for the second.

First: U7A A40U C55G G63C
Second: U7A A15U A40G G68C
The yeast fitness of the first is lower: at most 0.5 for the first, 0.514 for the second.

Compared with U7A A20G G23A U26G, U7A A14C A20G is lower in yeast fitness: 0.548 for the first, at most 0.5 for the second.

Going from G6C G58C U64A to U7A A15C G23C C27U G56A C61A, the yeast fitness rises from 0.529 to 0.602.

Going from G6C G18C A21G A40U C49U C61U A70G to U7A C11U, the yeast fitness rises from 0.564 to 0.686.

First: U7A C11A
Second: G6U A21G A70G
The yeast fitness of the first is lower: at most 0.5 for the first, 0.562 for the second.

Compared with U7A C34A, U7A C24U C33A A65U is lower in yeast fitness: 0.662 for the first, 0.58 for the second.

First: U7A A21U G41A U64A
Second: G6C G44C
The yeast fitness of the first is lower: at most 0.5 for the first, 0.853 for the second.

G6C G25A A37U A42G and U7A A14C A42G A57U cannot be ordered by yeast fitness: at most 0.5 for the first, at most 0.5 for the second.

Compared with G6C G38C, G6C G25A A37U is lower in yeast fitness: 0.693 for the first, at most 0.5 for the second.

Compared with G6C U13C, U7A C24G C29G C30U A40C G68C is lower in yeast fitness: 0.823 for the first, 0.663 for the second.

Going from U7A C27A G50C C60U A70C to G6C U47A G51C, the yeast fitness rises from at most 0.5 to 0.525.

Compared with G6C G41C, G6C G50A G67A is lower in yeast fitness: 0.671 for the first, 0.606 for the second.

Going from G6C U8C G48A to U7A C22U U26C A40G A43U C49A, the yeast fitness falls from 0.664 to at most 0.5.

U7A C30U G50C and U7A A20U G23C U26A C33A A57U cannot be ordered by yeast fitness: at most 0.5 for the first, at most 0.5 for the second.

First: U7A C27U A69U
Second: G6C U28C C46U A69G
The yeast fitness of the first is higher: 0.691 for the first, at most 0.5 for the second.

G6C U16A C30A A69U and G6C U7C G12A C24U C29G G50C C66U cannot be ordered by yeast fitness: at most 0.5 for the first, at most 0.5 for the second.

Compared with G6U C11A U13A G52A C61U A69C, U7A A36G is higher in yeast fitness: 0.527 for the first, 0.662 for the second.

Going from G6C U8A C22U C61G to G6C U19A A20U C22G U28C C34A G52A, the yeast fitness falls from 0.501 to at most 0.5.

U7A A37C A43C A65G and G6C U7C G9C C49U cannot be ordered by yeast fitness: at most 0.5 for the first, at most 0.5 for the second.

Going from U7A C30U A65C to G6U U8C, the yeast fitness rises from 0.633 to 0.769.

Going from G6U C33U to U7A A36U A45G U47A, the yeast fitness falls from 0.562 to at most 0.5.

U7A A40U G67A and U7A A20G G23A U26G G50U cannot be ordered by yeast fitness: at most 0.5 for the first, at most 0.5 for the second.

U7A C24U U54C A69U and U7A C31A G39C G56C cannot be ordered by yeast fitness: at most 0.5 for the first, at most 0.5 for the second.

U7A C31G U64A C66U G68C A69G and U7A C29G A36G cannot be ordered by yeast fitness: at most 0.5 for the first, at most 0.5 for the second.

U7A C29U C34A G50C A65C and G6C U8A C22U U59C cannot be ordered by yeast fitness: at most 0.5 for the first, at most 0.5 for the second.

First: U7A A21U A65C
Second: U7A C30G A43C A57U G58A
The yeast fitness of the first is higher: 0.577 for the first, at most 0.5 for the second.

Compared with U7A C33G, U7A C33U is higher in yeast fitness: 0.59 for the first, 0.592 for the second.

Compared with U7A A42G C46A C55G, G6C G23A is higher in yeast fitness: at most 0.5 for the first, 0.893 for the second.

Compared with G6C U13A A20U A21G A69U, U7A is higher in yeast fitness: at most 0.5 for the first, 0.826 for the second.

G6C U8C A20G G50A A57U and U7A A40U C61G G67U cannot be ordered by yeast fitness: at most 0.5 for the first, at most 0.5 for the second.

U7A C24U C30U C31G A57G and U7A A45G C61G cannot be ordered by yeast fitness: at most 0.5 for the first, at most 0.5 for the second.

U7A C22G G38C C60U and G6C U8C C49U A65U cannot be ordered by yeast fitness: at most 0.5 for the first, at most 0.5 for the second.

U7A A36U A45G U47A G68A and U7A A20G G23A U26G G67A cannot be ordered by yeast fitness: at most 0.5 for the first, at most 0.5 for the second.

Compared with U7A C22U U54C C66U G68C A69U, U7A A36G A40U C46G is lower in yeast fitness: 0.567 for the first, at most 0.5 for the second.

Going from G6C G63C to G6C G63A, the yeast fitness rises from 0.689 to 0.911.

For U7A C24G C33U G41C, the yeast fitness was at most 0.5.
